In ChEMBL document CHEMBL1154229 (Bioorg Med Chem Lett, 2009):
The source made the active and inactive calls. No cut-off for these calls is given here.

Assays:
[1] = molecular target: Cytochrome P450 2C9 (Homo sapiens, UniProt P11712); experiment: Inhibition of CYP2C9; assay type: ADME
[2] = molecular target: T1, Bifunctional epoxide hydrolase 2 (Homo sapiens, UniProt P34913); experiment: Inhibition of human soluble epoxide hydrolase in HEK293 cells assessed as DHET production; assay type: cell-based
T1 sequence (P34913 whole entry): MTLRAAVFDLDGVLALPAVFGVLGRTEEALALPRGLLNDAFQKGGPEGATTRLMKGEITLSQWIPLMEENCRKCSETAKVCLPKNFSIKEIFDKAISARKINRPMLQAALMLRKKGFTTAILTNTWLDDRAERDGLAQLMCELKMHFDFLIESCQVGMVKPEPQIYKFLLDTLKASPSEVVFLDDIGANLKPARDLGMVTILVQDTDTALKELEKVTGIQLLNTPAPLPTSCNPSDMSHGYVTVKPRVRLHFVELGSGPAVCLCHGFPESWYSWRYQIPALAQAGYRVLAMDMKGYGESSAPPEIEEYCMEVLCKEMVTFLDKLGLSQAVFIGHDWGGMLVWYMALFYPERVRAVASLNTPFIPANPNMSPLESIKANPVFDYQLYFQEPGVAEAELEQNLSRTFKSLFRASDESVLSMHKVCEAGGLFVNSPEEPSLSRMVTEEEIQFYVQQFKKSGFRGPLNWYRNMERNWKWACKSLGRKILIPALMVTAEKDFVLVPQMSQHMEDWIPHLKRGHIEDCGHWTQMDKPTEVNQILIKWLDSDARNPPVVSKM
Procedure, shortened: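 Whole-cell 14,15-DHET production assay in HEK293 cells, run with or without 10% human serum. Values come from one or two experiments, each in triplicate, with repeats within 20%.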

[3] = molecular target: T2, Epoxide hydrolase 1 (Homo sapiens, UniProt P07099); experiment: Inhibition of human microsomal epoxide hydrolase
T2 sequence (P07099 whole entry): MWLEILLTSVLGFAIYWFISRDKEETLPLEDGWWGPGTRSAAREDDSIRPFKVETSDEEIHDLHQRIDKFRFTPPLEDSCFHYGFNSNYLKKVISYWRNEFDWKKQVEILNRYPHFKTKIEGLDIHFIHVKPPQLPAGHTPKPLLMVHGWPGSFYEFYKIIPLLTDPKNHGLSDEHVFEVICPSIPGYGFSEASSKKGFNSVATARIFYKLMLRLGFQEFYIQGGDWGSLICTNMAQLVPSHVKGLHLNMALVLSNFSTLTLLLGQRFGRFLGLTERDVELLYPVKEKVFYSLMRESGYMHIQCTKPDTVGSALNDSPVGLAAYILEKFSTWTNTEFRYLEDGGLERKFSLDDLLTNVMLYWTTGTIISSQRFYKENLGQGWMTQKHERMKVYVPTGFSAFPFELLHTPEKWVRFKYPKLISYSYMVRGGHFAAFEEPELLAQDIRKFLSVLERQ
Procedure, shortened: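 Human mEH used as the counterscreen enzyme. Values come from one or two experiments, each in triplicate, with repeats within 20%.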

[4] = molecular target: T3, Bifunctional epoxide hydrolase 2 (Rattus norvegicus, UniProt P80299); experiment: Inhibition of rat soluble epoxide hydrolase
T3 sequence (P80299 whole entry): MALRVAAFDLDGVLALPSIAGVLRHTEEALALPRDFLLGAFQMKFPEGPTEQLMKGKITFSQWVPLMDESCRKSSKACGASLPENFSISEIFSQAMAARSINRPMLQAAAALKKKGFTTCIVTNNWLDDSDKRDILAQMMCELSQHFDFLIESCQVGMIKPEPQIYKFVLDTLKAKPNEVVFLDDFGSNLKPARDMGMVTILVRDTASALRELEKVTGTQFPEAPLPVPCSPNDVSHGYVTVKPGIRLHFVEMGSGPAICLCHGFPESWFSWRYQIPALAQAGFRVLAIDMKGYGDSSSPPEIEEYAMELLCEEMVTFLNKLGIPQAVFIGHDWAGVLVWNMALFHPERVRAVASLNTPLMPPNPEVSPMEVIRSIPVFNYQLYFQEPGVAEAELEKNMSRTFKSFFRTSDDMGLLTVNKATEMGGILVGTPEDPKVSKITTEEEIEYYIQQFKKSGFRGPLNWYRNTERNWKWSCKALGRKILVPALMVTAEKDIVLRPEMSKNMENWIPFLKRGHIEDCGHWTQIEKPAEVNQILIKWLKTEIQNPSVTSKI

[5] = Inhibition of potassium channel IKr
[6] = molecular target: CYP2D6 (Homo sapiens, UniProt P10635); experiment: (§1) Inhibition of CYP2D6; assay type: ADME
CYP2D6, sequence (P10635 whole entry): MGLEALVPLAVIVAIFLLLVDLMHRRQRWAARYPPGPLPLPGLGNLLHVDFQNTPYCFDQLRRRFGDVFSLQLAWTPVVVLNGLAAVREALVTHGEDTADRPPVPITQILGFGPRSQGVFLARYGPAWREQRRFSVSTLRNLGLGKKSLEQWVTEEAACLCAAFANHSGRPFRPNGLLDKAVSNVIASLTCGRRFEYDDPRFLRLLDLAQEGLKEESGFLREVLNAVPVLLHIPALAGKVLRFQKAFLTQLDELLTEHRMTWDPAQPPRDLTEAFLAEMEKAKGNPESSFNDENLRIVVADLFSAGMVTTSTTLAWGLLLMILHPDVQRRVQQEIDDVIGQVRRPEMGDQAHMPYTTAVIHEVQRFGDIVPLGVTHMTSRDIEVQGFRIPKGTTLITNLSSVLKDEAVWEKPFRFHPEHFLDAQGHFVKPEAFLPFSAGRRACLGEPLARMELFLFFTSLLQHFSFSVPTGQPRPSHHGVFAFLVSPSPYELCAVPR

[7] = molecular target: Cytochrome P450 3A4 (Homo sapiens, UniProt P08684); experiment: Inhibition of CYP3A4; assay type: ADME
Cytochrome P450 3A4, sequence (P08684 whole entry): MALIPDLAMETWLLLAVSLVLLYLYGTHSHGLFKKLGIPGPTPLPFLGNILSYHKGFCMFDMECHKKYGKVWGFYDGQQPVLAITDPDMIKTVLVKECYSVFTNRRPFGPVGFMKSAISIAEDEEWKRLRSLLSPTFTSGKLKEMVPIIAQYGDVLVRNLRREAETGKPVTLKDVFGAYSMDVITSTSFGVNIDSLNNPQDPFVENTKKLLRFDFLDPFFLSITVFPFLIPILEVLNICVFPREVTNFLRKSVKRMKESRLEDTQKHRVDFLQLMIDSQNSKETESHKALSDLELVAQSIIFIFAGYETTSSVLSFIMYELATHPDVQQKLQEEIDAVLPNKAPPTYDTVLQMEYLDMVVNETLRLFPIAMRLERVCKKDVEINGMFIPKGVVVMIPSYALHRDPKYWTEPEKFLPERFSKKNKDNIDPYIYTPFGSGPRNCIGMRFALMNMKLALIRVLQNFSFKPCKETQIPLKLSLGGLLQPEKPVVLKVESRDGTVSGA

[8] = molecular target: T1, Bifunctional epoxide hydrolase 2; experiment: Inhibition of human soluble epoxide hydrolase
[9] = molecular target: Sodium channel protein type 5 subunit alpha (Homo sapiens, UniProt Q14524); experiment: Inhibition of Nav1.5 channel
Sodium channel protein type 5 subunit alpha, sequence (Q14524 whole entry): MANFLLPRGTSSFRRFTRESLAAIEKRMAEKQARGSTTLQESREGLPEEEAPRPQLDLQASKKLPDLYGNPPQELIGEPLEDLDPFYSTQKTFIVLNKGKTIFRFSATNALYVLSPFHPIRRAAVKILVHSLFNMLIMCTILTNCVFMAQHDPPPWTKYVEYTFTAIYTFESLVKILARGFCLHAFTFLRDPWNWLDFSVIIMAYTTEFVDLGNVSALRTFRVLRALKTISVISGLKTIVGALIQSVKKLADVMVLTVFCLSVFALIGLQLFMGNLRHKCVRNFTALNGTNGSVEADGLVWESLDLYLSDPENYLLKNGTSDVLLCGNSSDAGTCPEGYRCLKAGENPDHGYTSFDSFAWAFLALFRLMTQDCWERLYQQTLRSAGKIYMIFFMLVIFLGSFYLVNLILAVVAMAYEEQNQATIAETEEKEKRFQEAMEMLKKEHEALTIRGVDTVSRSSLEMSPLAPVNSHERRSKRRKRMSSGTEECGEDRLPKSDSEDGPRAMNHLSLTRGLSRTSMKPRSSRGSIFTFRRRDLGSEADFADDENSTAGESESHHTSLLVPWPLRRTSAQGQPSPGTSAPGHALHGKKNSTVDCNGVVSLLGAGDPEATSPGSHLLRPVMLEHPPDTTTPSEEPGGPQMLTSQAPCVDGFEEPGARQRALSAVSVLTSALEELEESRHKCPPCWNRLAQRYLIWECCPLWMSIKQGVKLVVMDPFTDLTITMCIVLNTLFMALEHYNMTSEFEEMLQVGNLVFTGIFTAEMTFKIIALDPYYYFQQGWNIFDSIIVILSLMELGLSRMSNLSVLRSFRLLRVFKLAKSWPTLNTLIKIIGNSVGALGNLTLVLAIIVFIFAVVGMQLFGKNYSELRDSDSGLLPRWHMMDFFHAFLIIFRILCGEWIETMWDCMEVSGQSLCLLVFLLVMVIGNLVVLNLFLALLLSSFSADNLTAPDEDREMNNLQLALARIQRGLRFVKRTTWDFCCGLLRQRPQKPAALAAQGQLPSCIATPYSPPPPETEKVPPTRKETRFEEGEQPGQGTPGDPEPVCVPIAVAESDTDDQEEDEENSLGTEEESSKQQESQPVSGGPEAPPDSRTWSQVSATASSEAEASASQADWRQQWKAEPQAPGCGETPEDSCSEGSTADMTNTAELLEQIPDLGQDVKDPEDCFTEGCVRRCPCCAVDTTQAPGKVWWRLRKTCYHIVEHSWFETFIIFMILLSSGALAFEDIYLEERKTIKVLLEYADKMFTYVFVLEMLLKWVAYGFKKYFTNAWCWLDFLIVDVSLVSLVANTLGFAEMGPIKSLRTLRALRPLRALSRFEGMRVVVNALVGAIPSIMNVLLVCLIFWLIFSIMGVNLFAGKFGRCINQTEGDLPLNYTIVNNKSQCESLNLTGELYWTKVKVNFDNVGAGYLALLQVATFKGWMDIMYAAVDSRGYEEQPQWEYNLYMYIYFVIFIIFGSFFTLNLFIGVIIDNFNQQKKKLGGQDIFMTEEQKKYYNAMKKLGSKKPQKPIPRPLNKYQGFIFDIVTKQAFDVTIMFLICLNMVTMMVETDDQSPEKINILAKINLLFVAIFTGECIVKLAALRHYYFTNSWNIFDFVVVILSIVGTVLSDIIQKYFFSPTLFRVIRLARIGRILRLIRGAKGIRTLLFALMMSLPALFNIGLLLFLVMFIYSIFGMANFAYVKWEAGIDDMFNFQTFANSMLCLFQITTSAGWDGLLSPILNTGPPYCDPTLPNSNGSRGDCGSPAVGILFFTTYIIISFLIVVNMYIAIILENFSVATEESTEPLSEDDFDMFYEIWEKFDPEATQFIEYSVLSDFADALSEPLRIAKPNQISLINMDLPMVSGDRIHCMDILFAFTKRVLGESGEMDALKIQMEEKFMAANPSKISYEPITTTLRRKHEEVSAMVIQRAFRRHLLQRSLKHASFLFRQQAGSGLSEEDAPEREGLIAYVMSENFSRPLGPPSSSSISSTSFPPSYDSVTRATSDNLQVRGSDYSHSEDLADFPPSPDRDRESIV

[10] = Half life in rat at 1 mg/kg, iv and 2 mg/kg, po; assay type: ADME, organism-based; conditions: in vivo
Procedure, shortened: (§2)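 Rats dosed IV at 1 mg/kg (n = 2) and PO at 2 mg/kg (n = 3). Blood drug levels measured by LC/MS/MS after protein precipitation with acetonitrile.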

[11] = Bioavailability in rat at 1 mg/kg, iv and 2 mg/kg, po; assay type: ADME, organism-based; conditions: in vivo; procedure, shortened: as §2
[12] = Volume of distribution at steady state in rat at 1 mg/kg, iv and 2 mg/kg, po; assay type: ADME, organism-based; conditions: in vivo, read-out: Vdss; procedure, shortened: as §2
[13] = molecular target: Cytochrome P450 2D6 (Homo sapiens, UniProt P10635); experiment: as §1; assay type: ADME
Cytochrome P450 2D6, sequence (P10635 whole entry): as the sequence (P10635 whole entry) above

[14] = Clearance in rat at 1 mg/kg, iv and 2 mg/kg, po; assay type: ADME, organism-based; conditions: in vivo; procedure, shortened: as §2
[15] = molecular target: L-type calcium channel; experiment: Inhibition of calcium channel diltiazem binding site
[16] = molecular target: T4, Cytochrome P450 2C8 (Homo sapiens, UniProt P10632); experiment: Inhibition of CYP2C8; assay type: ADME
T4 sequence (P10632 whole entry): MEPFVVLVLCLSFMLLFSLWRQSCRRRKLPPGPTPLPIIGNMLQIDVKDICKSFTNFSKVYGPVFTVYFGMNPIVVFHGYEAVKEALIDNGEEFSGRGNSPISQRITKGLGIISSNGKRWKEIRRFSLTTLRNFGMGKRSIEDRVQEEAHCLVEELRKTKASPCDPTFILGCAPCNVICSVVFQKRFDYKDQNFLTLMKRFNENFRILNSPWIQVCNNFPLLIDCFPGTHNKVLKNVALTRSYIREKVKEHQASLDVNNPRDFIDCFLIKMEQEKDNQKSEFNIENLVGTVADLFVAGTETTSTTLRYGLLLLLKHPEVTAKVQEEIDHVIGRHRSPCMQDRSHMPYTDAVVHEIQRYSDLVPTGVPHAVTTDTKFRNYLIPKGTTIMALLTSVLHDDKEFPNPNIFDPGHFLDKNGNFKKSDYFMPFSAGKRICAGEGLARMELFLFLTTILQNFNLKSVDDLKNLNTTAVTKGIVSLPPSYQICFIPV

[17] = system: Rattus norvegicus; experiment: Antihypertensive activity in spontaneously hypertensive rat assessed as change in systolic blood pressure at 50 mg/kg, po up to 8 hrs by telemetry method; assay type: functional, organism-based; design: dose 50 mg/kg; conditions: Artery
Procedure, shortened: (§3)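 Spontaneously hypertensive rats dosed orally at 50 mpk. Systolic and diastolic blood pressure, heart rate and pulse pressure recorded by telemetry over 8 h post dose.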

[18] = system: Rattus norvegicus; experiment: Antihypertensive activity in spontaneously hypertensive rat assessed as change in diastolic blood pressure at 50 mg/kg, po up to 8 hrs by telemetry method; assay type: functional, organism-based; design: dose 50 mg/kg; conditions: Artery; procedure, shortened: as §3

Cytochrome P450 2C9, sequence (P11712 whole entry): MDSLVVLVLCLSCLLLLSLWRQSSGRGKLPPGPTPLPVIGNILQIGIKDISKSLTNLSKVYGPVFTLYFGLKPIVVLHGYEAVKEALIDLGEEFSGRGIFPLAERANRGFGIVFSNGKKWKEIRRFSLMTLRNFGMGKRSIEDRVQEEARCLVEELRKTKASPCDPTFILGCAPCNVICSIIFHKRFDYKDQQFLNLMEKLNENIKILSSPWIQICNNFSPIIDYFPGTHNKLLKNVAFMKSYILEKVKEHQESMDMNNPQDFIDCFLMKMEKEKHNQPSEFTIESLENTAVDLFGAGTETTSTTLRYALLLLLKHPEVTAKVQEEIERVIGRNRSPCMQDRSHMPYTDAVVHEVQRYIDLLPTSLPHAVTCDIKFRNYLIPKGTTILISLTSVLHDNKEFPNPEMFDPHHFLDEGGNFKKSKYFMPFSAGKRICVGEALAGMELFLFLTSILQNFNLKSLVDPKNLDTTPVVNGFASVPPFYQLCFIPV

Compound | IC50 [1] | IC50 [2] | IC50 [3] | IC50 [4] | IC50 [5] | IC50 [6] | IC50 [7] | IC50 [8] | IC50 [9] | half-life [10] | bioavailability [11] | Vd [12] | IC50 [13] | clearance [14] | IC50 [15] | IC50 [16] | Activity [17] | Activity [18]
CC1(c2ccccc2)CCCN(C(=O)NCCc2ccc3nc[nH]c3c2)C1 (stereo not given) | < 10 µM | 13 nM | > 100 µM | 26 nM | 13 µM | < 10 µM | > 10 µM | 29 nM | – | – | – | – | – | – | – | – | – | –
O=C(O)CCC1(c2ccccc2)CCCN(C(=O)Nc2ccc(Cl)cc2)C1 (stereo in doubt; 2b) | > 10 µM | 4 nM | > 100 µM | 76 nM | > 30 µM | – | > 10 µM | – | > 10 µM | 192 min | 84% | 0.8 L/kg | > 10 µM | 4 mL/min/kg | > 30000 nM | – | – | –
NC(=O)CCC1(c2ccccc2)CCCN(C(=O)Nc2ccc(Cl)cc2)C1 (stereo not given) | > 10 µM | < 1 nM | > 100 µM | 26 nM | 7 µM | – | > 10 µM | – | – | 264 min | 13% | 0.88 L/kg | > 10 µM | 116 mL/min/kg | – | – | – | –
O=C(Nc1ccc(Cl)cc1)N1CCCC(CCO)(c2ccccc2)C1 (stereo not given) | < 10 µM | < 1 nM | > 100 µM | 15 nM | 0.07 µM | – | > 10 µM | 1 nM | > 10 µM | – | – | – | 10 µM | – | 900 nM | – | – | –
O=C(O)CCC1(c2ccccc2)CCCN(C(=O)Nc2ccc(Cl)cc2)C1 (stereo in doubt) [listing 1 of 2 here] | > 100 µM | 2 nM | > 100 µM | 69 nM | – | – | > 100 µM | 5 nM | > 10 µM | – | – | – | > 100 µM | – | – | 65 µM | – | –
O=C(Nc1ccc(Cl)cc1)N1CCCC(CCc2nn[nH]n2)(c2ccccc2)C1 (stereo not given) | > 10 µM | < 1 nM | > 100 µM | 59 nM | 3 µM | – | < 10 µM | 5 nM | > 10 µM | 23.4 min | 0.17% | 1.4 L/kg | 10 µM | 124 mL/min/kg | – | – | – | –
CC1(c2ccccc2)CCCN(C(=O)NCCc2ccc(Cl)cc2)C1 (stereo not given) | > 10 µM | – | 54 µM | 5 nM | 9 µM | < 10 µM | < 10 µM | 1 nM | – | – | – | – | – | – | 2000 nM | – | – | –
CC1(c2ccccc2)CCCN(C(=O)NCc2ccc(Cl)cc2Cl)C1 (stereo not given) | > 10 µM | – | – | 3 nM | 20 µM | < 10 µM | < 10 µM | < 1 nM | < 10 µM | – | – | – | – | – | 2000 nM | – | – | –
CC1(c2ccccc2)CCCN(C(=O)Nc2ccc(Cl)cc2)C1 (stereo not given) | > 10 µM | < 1 nM | > 100 µM | 5 nM | 12 µM | – | < 10 µM | 1 nM | > 10 µM | 234 min | 13% | 12 L/kg | > 10 µM | 43 mL/min/kg | 1700 nM | – | – | –
CN(C)CCC1(c2ccccc2)CCCN(C(=O)Nc2ccc(Cl)cc2)C1 (stereo not given) | > 10 µM | 1.3 nM | > 100 µM | 119 nM | 0.3 µM | < 10 µM | < 10 µM | 12 nM | > 10 µM | 39.6 min | 52% | 1.4 L/kg | – | 59 mL/min/kg | 100 nM | – | – | –
O=C(Nc1ccc(Cl)cc1)N1CCCC(CCCO)(c2ccccc2)C1 (stereo not given) | < 10 µM | < 1 nM | > 100 µM | 10 nM | 6 µM | – | < 10 µM | 1.3 nM | > 10 µM | – | – | – | > 10 µM | – | 5000 nM | – | – | –
O=C(O)CCC1(c2ccccc2)CCCN(C(=O)Nc2ccc(Cl)cc2)C1 (stereo in doubt) [listing 2 of 2 here] | – | – | – | – | – | – | – | – | – | – | – | – | – | – | – | – | inactive | inactive
